Compound activity as filed in PubChem BioAssay.
Rows were chosen to be rich in hits. Some 4.1% of all compounds tested hit in one or more screens of this group.
NS3 helicase inh – inhibitors of HCV NS3 helicase, primary screen, biochemical, Cy5 molecular beacon fluorescence. NS3 helicase DNA unwinding. 0.56% of 290,000 active. inhibition, % at 10.9 µM;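 active means inhibition above the mean of all tested compounds plus 3 SD, set per campaign, cut at about 35% in these data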;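 further: 0% = DMSO wells and 100% = thioflavine S control wells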
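System: NS3 helicase fragment of HCV / Schedule: 1 h at 25 °C / Control set: DMSO alone as 0% and 110 µM thioflavine S as 100% / Reagent: Cy5/quencher beacon DNA duplex and ATP to start / Technique: Cy5 fluorescence / Replication: singlicate / Evaluation: % inhibition of end-to-start signal ratio versus controls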
T cruzi repl – inhibitors of intracellular T. cruzi growth, primary screen, luminescence, NIH3T3 host cells | T. cruzi beta-gal in NIH3T3, 90 h | inhibition, % (no concentration beside the values) | 1.4% of 300,000 active | AID 1885, 2009;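 active means mean inhibition across valid replicates above about 55%, limit read from the data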;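 further: signal also drops with host cell toxicity which is not excluded here; 0% = plate median of DMSO wells and 100% = zero luminescence signal; higher percent means less beta-gal luminescence so fewer parasites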
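assay system = mouse NIH/3T3 fibroblasts infected with β-gal-expressing T. cruzi Tulahuen C4 | input = 5,000 NIH/3T3 host cells per well | buffer or medium = DMEM plus 2% FBS | timing = 3 h host attachment, then at least 90 h co-culture | measured by = GalScreen luminescence, 60 min | evaluation = luminescence reflecting intracellular parasite burden, expressed as percent inhibition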
MEKK3 PB1 HTS – modulators of MEKK3-MEK5 PB1 binding, primary screen, biochemical, wildtype MEKK3, multiplex bead flow cytometry, Alexa488-MEK5; Mitogen-activated protein kinase kinase kinase 3 (Homo sapiens), Q99759; bead-based flow cytometry, Alexa488-MEK5 binding to MEKK3; actives lie on both sides; 0 = blocked by unlabeled MEK5, 100 = vehicle; binding response (% of control), % at 10 µM; 1.4% of 290,000 active; AID 1529, 2009;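 active means binding response more than 3 SD above or below the average of its plate-row segment, actives on both sides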;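 further: Alexa488 bead fluorescence after subtracting the streptavidin-only scavenger bead signal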
Target sequence (Q99759 whole entry, looked up): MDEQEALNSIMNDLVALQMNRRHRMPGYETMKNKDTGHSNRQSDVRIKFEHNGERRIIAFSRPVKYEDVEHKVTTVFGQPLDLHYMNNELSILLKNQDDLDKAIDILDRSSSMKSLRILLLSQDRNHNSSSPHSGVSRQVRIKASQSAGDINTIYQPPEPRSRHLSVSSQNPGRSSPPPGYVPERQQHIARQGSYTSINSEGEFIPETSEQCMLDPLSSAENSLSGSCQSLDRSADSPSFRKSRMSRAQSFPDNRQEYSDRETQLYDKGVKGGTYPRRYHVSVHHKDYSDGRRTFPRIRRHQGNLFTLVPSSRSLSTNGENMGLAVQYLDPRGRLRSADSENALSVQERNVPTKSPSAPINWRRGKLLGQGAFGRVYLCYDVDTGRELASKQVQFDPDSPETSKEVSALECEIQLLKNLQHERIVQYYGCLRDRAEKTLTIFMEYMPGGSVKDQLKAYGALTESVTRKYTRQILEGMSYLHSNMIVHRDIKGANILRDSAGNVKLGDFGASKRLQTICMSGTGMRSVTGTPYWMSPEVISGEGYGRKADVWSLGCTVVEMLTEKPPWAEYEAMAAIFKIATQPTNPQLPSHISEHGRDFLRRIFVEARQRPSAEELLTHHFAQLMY
MEKK2mut PB1 HTS – MEK5 binding signal on mutant MEKK2 PB1, primary screen, biochemical, multiplex bead flow cytometry, Alexa488-MEK5. Alexa488-MEK5 binding to MEKK2 mutant. percent response, % at 10 µM. 0.35% of 290,000 active. AID 1530, 2009; in the data active means percent response above about 24%, passing the limit was not always enough
DNA FID counter – compounds displacing fluorescent DNA intercalator, primary screen, artefact control for HCV NS3 helicase inhibitor project, biochemical, FID fluorescence | DNA fluorescent intercalator displacement | inhibition, % at 7.9 µM | AID 1845, 2009 | 0.17% of 290,000 active; in the data active means inhibition above about 37%;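 further: 0% = vehicle and 100% = reference compound; higher means more ethidium bromide displaced from hairpin DNA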
MEKK2 WT-MEK5 – modulators of MEK5 binding to wildtype MEKK2, primary screen, biochemical, multiplex bead flow cytometry, Alexa488-MEK5; Mitogen-activated protein kinase kinase kinase 2 (Homo sapiens), Q9Y2U5; Alexa488-MEK5 binding to MEKK2 WT; actives lie on both sides; binding response (% of control), % at 10 µM; 1.1% of 290,000 active; in the data active means binding response below about 67% or above about 130%
MEKK2wt confirm – modulators of MEK5 binding to wildtype MEKK2, confirmation, biochemical, single concentration, multiplex bead flow cytometry; shares compounds with MEKK3 PB1 HTS; Alexa488-MEK5 binding to MEKK2 WT; actives lie on both sides; binding response (% of control), % at 10 µM; 2.4% of 5,900 active; AID 1892, 2009; in the data active means binding response below about 16% or above about 210%; inactive means in between
MEKK2mut-MEK5 – mutant MEKK2 PB1-MEK5 binding signal retest – biochemical, single concentration, multiplex bead flow cytometry, confirmation; shares compounds with MEKK3 PB1 HTS; Alexa488-MEK5 binding to MEKK2 mutant; percent response, % at 10 µM; 2% of 5,900 active; AID 1893, 2009; in the data active means percent response mostly above about 71%, no sharp cut-off; inactive means mostly below about 38%;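 further: higher means compound restores mutant binding toward wildtype level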
MEKK3-MEK5 inh – MEKK3 wild-type PB1 binding to MEK5, inhibitors, confirmation, biochemical, bead multiplex flow cytometry, single concentration, wildtype; shares compounds with MEKK3 PB1 HTS; Alexa488-MEK5 binding to MEKK3; active compounds read low; binding response (% of control), % at 10 µM; 1.8% of 5,900 active;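 active means binding response below 72% of control, or above a set upper limit, though filed actives all read lower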;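 further: 100% = DMSO only wells and 0% = binding blocked by excess unlabeled MEK5; lower values mean stronger disruption of MEK5 binding to MEKK3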
The depositor's hits bear a star; / = no result shown; ! = a repeat was not active; [ ] = another dose, or the depositor's remark.

SMILES	NS3 helicase inh	T cruzi repl	MEKK3 PB1 HTS	MEKK2mut PB1 HTS	DNA FID counter	MEKK2 WT-MEK5	MEKK2wt confirm	MEKK2mut-MEK5	MEKK3-MEK5 inh
COc1ccc(C(C)=O)cc1CSc1nc2ccccc2c(=O)n1-c1cccc(C)c1	5	10	156*	-1	-3	102	98	0	105
CCOC(=O)c1sc2nc3c(SCCC#N)cc(C(=O)c4cc(F)ccc4O)cn3c(=O)c2c1C	18	-2	103	-2	-7	98	/	/	/
Cc1ccc(OCCC(=O)Nc2ccc(F)c(Cl)c2)cc1	3	-11	117	31	3	223*	103	14	102
CN(C(=O)COC(=O)C(C)(C)Oc1ccc(Cl)cc1)c1c(N)n(Cc2ccccc2)c(=O)[nH]c1=O	/	-19	/	/	/	/	/	/	/
COc1cnc(-c2ccccn2)nc1Sc1c(Cl)cccc1Cl	-6	32	103	1	-16	95	/	/	/
Cc1ccc2nc(Cl)c(CN(C(=O)c3cnccn3)C3CCCCC3)cc2c1	-7	-3	2.0*[inhibitor]	-26	-34	-2.0*[inhibitor]	104	0	101
CCOC(=O)CN(c1ccccn1)S(=O)(=O)c1ccccc1	-4	0	103	10	2	106	/	/	/
COc1ccc(CN2CCN(C(c3ccc(F)cc3)c3ccc(F)cc3)CC2)c(OC)c1OC	/	41	114	15	/	183*	138	34	105
COc1ccc(Cl)cc1N(C(=O)Nc1cccc(Cl)c1)C1=NCC(C)S1 (stereo not drawn)	7	-10	129*	0	-3	108	108	2	106
COc1ccccc1CNC(=O)c1ccc(N2CCOCC2)c([N+](=O)[O-])c1	1	-2	44*[inhibitor]	-19	-21	53	104	3	110
COc1ccc(-c2cc(C(=O)OCC(=O)c3ccc(C)c([N+](=O)[O-])c3)c3ccccc3n2)cc1	-3	8	130*	0	0	103	94	-3	97
CC(C)CCOc1ccc(C2CC(=O)N(C)C2=O)cc1 (stereo not drawn)	-4	3	101	-5	-12	100	/	/	/
Cc1ccc2nc(-c3ccc(NC(=S)NC4CC(C)(C)NC(C)(C)C4)cc3)sc2c1	-63	14	107	74*	29	235*	218*	90*	92
O=C(O)COCC(=O)Nc1ccc(Oc2ncnc3cc(Cl)ccc23)nc1	8	-14	48*[inhibitor]	-41	-4	58	105	6	103
CN1CCN(c2nc3cc(C(F)(F)F)ccc3n3cccc23)CC1	/	38	103	4	/	140*	135	19	109
C(=N\Nc1ccccc1)/c1nc2ccccc2s1	9	1	71	-39	1	72	/	/	/
CCN1CCN(c2c(Cl)cccc2NC(=O)c2ccc3c(c2)OCCO3)CC1	-4	11	48*[inhibitor]	-24	9	68	110	3	104
CCOC(=O)c1c(C)[nH]c(C)c1S(=O)(=O)N(C)CC(=O)N1CCN(c2ccc(OC)cc2)CC1	3	-7	103	0	-34	103	/	/	/
Cc1cn2c(N)c(C=C3C=C(Cl)C(=O)C(Cl)=C3)c(=O)nc2s1	15	-1	94	-76	-4	50*[inhibitor]	99	-14	103
COc1cc(/C=N/NC(=O)c2ccc(Cl)c(S(N)(=O)=O)c2)ccc1OCC(N)=O	2	-8	99	5	-11	101	/	/	/
CN(c1ccccc1)c1nc(N2CCCC2)nc(-n2ccnc2)n1	-2	12	116	15	-31	134*	104	1	102
COc1ccc(C(=O)Nc2ccc(-c3n[nH]c(=S)o3)cc2)cc1	-5	-5	100	-5	-27	101	/	/	/
CCN(CC)CCn1c(SCC(=O)Nc2ccc(F)cc2)nc2c(sc3ccccc32)c1=O	-86	10	103	14	5	128	/	/	/
COCCNC(=S)N/N=C1\CC(C)CC(C)(C)C1 (stereo not drawn)	-3	-14	106	-1	6	104	/	/	/
COc1ccc(-n2nc([N+](=O)[O-])c(=NCCCN3CCCC3=O)n2O)cc1	7	49	63	-13	0	78	/	/	/
SMILES	NS3 helicase inh	T cruzi repl	MEKK3 PB1 HTS	MEKK2mut PB1 HTS	DNA FID counter	MEKK2 WT-MEK5	MEKK2wt confirm	MEKK2mut-MEK5	MEKK3-MEK5 inh
CC(C)(C)NC(=O)NC(=O)CN1CCN(C(c2ccccc2)c2ccccc2)CC1	-3	13	157*	7	-3	144	100	1	100
Cc1ccc(C23CC4CC(CC(NC(=O)NCCN(C)C)(C4)C2)C3)cc1	-33	59*	107	31*	12	156*	21	-25	35*
CCc1cc(/C(Cc2ccccn2)=N\Nc2ccccc2)c(O)cc1O	1	-19	99	-2	0	95	/	/	/
Cc1ccc(-c2c[n+](CC(=O)OCc3ccccc3)c3n2CCC3)cc1	-10	3	88	-4	3	95	/	/	/
COc1cccc(/C=C2/C(=O)NN(c3ccccc3)C2=O)c1	24	4	93	-6	-8	96	/	/	/
N#Cc1c(NC(=O)CSc2nc(N)cc(=O)[nH]2)sc2c1CCCC2	15	-36	1.0*[inhibitor]	-13	-2	2.0*[inhibitor]	95	1	101
CCCCc1ccc(S(=O)(=O)Nc2ccc(C)c(NS(C)(=O)=O)c2)cc1	-7	-3	137*	29	-21	113	100	1	101
CNc1nc(C)c([N+](=O)[O-])c(Nc2ccc(OC)cc2)n1	0	-1	100	5	-2	106	/	/	/
NS(=O)(=O)c1ccc(CCNC(c2ccccc2)c2ccccc2)cc1	-8	13	99	-4	9	95	/	/	/
